Results from different studies.
Protocols differ between the studies behind these lines.
SIRT3: NAD-dependent protein deacetylase sirtuin-3, mitochondrial (SIRT3, Homo sapiens, UniProt Q9NTG7)
GABRA1: Gamma-aminobutyric acid receptor subunit alpha-1 (GABRA1, Homo sapiens, UniProt P14867)
PTGS1: Prostaglandin G/H synthase 1 (PTGS1, Ovis aries, UniProt P05979)

CN(C)C1CCN(CC#Cc2nn(C3CCCC3)c3nc(NCc4ccccc4)ncc23)C1 (stereo not drawn) gave an inhibition of 2% (Ribosomal protein S6 kinase alpha-3 (RPS6KA3, Homo sapiens, UniProt P51812); enzyme activity, inhibitor, FRET; 1 µM).
The inhibition of O=C(NC1CCC1)[C@H](Cc1c[nH]c2ccccc12)NC(=O)[C@H](CCCCNC(=S)NCc1n[nH]c(=S)o1)NS(=O)(=O)c1cccc(F)c1 is reported as 12% (SIRT3; enzyme activity, inhibitor; 30 µM).
With O=C(c1ccc(Cl)cc1)N(Cc1ccccc1)C1CCCCC1 the inhibition was -34.8% (GABRA1; cell-free assay; 10 µM).
For CCCCCC1CC(=O)c2cc(Br)cc(Br)c2O1 (stereo not drawn), the inhibition was 6.5% (SIRT3; enzyme activity, inhibitor, fluorescence; 200 µM).
The inhibition of CCCCCCCCCCCCNC(=S)NCCCC[C@H](NC(=O)OCc1ccccc1)C(=O)N[C@@H](Cc1c[nH]c2ccccc12)C(=O)N[C@@H](CCC(=O)O)C(N)=O is reported as 21% (SIRT3; enzyme activity, inhibitor; 10 µM).
The inhibition of CCCCCC1CC(=O)c2ccc(F)cc2O1 (stereo not drawn) is reported as 2.2% (SIRT3; enzyme activity, inhibitor, fluorescence; 200 µM).
CCCCCCCCCCCCNC(=S)NCCCC[C@H](NC(=O)OCc1ccccc1)C(=O)N[C@@H](Cc1c[nH]c2ccccc12)C(=O)N[C@@H](CCNC(=N)N)C(N)=O gave an inhibition of 48% (SIRT3; enzyme activity, inhibitor; 10 µM).
For O=C(NC1CCC1)[C@H](Cc1c[nH]c2ccccc12)NC(=O)[C@H](CCCCNC(=S)NCCn1nn[nH]c1=O)NS(=O)(=O)c1cccc(F)c1, the inhibition was 10% (SIRT3; enzyme activity, inhibitor; 100 µM).
COc1ccc(-n2nc(OCCCN3CCCCC3)ccc2=O)cc1 gave an inhibition of 44.5% (Transient receptor potential cation channel subfamily V member 1 (TRPV1, Homo sapiens, UniProt Q8NER1); ligand displacement; 1 µM).
For CCCCCCCCCCCCNC(=S)NCCCC[C@H](NC(=O)OCc1ccccc1)C(=O)N[C@@H](C)C(=O)N[C@@H](CCCNC(=N)N)C(N)=O, the inhibition was 20% (SIRT3; enzyme activity, inhibitor; 1 µM).
C=CN1CCCn2c1nc1c2c(=O)n(C)c(=O)n1C gave an inhibition of 47% (Adenosine receptor A2a (Adora2a, Rattus norvegicus, UniProt P30543); ligand displacement, radioligand; 25 µM, cell membranes).
CCCCCCCCCCCCNC(=S)NCCCC[C@H](NC(=O)C1CCCCC1)C(=O)N[C@H](C)C(=O)N[C@@H](CCCNC(=N)N)C(N)=O has an inhibition of 41% (SIRT3; enzyme activity, inhibitor; 10 µM).
CCCCCC1CC(=O)c2cc(Cl)ccc2O1 (stereo not drawn) gave an inhibition of 6% (SIRT3; enzyme activity, inhibitor, fluorescence; 200 µM).
For CCCCCCCCCCCCNC(=S)NCCCC[C@H](NC(=O)OCc1ccccc1)C(=O)N[C@@H](Cc1c[nH]c2ccccc12)C(=O)N[C@@H](CCCNC(=N)N)C(N)=O, the inhibition was 62% (SIRT3; enzyme activity, inhibitor; 10 µM).
O=C(NC1CCC1)[C@H](Cc1c[nH]c2ccccc12)NC(=O)[C@H](CCCCNC(=S)NCc1cc(O)no1)NS(=O)(=O)c1cccc(F)c1 has an inhibition of 6% (SIRT3; enzyme activity, inhibitor; 30 µM).
C[C@@H]1O[C@@H](OC[C@H]2O[C@@H](Oc3c(-c4ccc(O)cc4)oc4cc(O)cc(O)c4c3=O)[C@H](O[C@@H]3O[C@H](CO)[C@@H](O)[C@H](O)[C@H]3O)[C@@H](O)[C@@H]2O)[C@H](O)[C@H](O)[C@H]1O gave an inhibition of 72.6% (PTGS1; enzyme activity, inhibitor, absorbance; 50 µM).
With O=C(O)Cc1ccccc1OP(=O)(O)O the inhibition was 40% (Signal transducer and activator of transcription 5A, SH2 (Homo sapiens, UniProt P42229); ligand displacement, FP; 100 µM).
COc1cc(NC(C)=O)c(Cl)cc1C(=O)Nc1nccs1 gave an inhibition of -34.8% (GABRA1; cell-free assay; 10 µM).
The inhibition of O=c1c(O[C@@H]2O[C@H](CO)[C@@H](O)[C@H](O)[C@H]2O)c(-c2ccc(O)cc2)oc2cc(O)cc(O)c12 is reported as 66.9% (PTGS1; enzyme activity, inhibitor, absorbance; 50 µM).
The inhibition of CCN(Cc1ccccc1C(F)(F)F)C(=O)C1CCN(S(=O)(=O)c2ccc3[nH]ncc3c2)CC1 is reported as 11% (Androgen receptor (Ar, Rattus norvegicus, UniProt P15207); ligand displacement, radioligand; 10 µM).
CCCCCCCCCCCCNC(=S)NCCCC[C@H](NS(C)(=O)=O)C(=O)N[C@H](C)C(=O)N[C@@H](CCCNC(=N)N)C(=O)O gave an inhibition of 34% (SIRT3; enzyme activity, inhibitor; 100 µM).
With CN1CC(Oc2cnc(C#N)cc2-c2ccn3nc(NC(=O)C4CC4)cc3c2)C1 the inhibition was -5% (Transcription initiation factor TFIID subunit 1-like (TAF1L, Homo sapiens, UniProt Q8IZX4); enzyme activity, inhibitor; 1 µM).
CCCCCC1CC(=O)c2cc(OC)ccc2O1 (stereo not drawn) gave an inhibition of 9.5% (SIRT3; enzyme activity, inhibitor, fluorescence; 200 µM).
For CCN(CC)c1ccc(C2=NNC(=O)CC2C)cc1[N+](=O)[O-] (stereo not drawn), the inhibition was 97% (cGMP-inhibited 3',5'-cyclic phosphodiesterase 3B (PDE3B, Homo sapiens, UniProt Q13370); enzyme activity, inhibitor; 0.1 µM).
CCCCCCCCCCCCCC(=O)NCCCC[C@H](NS(C)(=O)=O)C(=O)N[C@H](C)C(=O)N[C@@H](CCCNC(=N)N)C(N)=O gave an inhibition of 10% (SIRT3; enzyme activity, inhibitor; 10 µM).
Cc1ccc(S(=O)(=O)n2cc(CCC3CC(=O)c4cc(Cl)cc(Br)c4O3)c3ccccc32)cc1 (stereo not drawn) gave an inhibition of 13% (SIRT3; enzyme activity, inhibitor, fluorescence; 200 µM).
With O=c1c(O[C@@H]2O[C@H](CO)[C@@H](O)[C@H](O)[C@H]2O)c(-c2ccc(O)cc2)oc2cc(O[C@@H]3O[C@H](CO)[C@@H](O)[C@H](O)[C@H]3O)cc(O)c12 the inhibition was 62.9% (PTGS1; enzyme activity, inhibitor, absorbance; 50 µM).
With O=C1CC(CCc2c[nH]c3ccccc23)Oc2c(Br)cc(Cl)cc21 (stereo not drawn) the inhibition was 20% (SIRT3; enzyme activity, inhibitor, fluorescence; 200 µM).
O=c1c(O)c(-c2ccc(O)cc2)oc2cc(O)cc(O)c12 gave an inhibition of 61.4% (PTGS1; enzyme activity, inhibitor, absorbance; 50 µM).
CCCCC[C@H]1CC(=O)c2cc(Cl)cc(Br)c2O1 gave an inhibition of 3.9% (SIRT3; enzyme activity, inhibitor, fluorescence; 200 µM).
The inhibition of Oc1cccc(Nc2nc(-c3ccc(F)cc3F)cs2)c1 is reported as -27.3% (GABRA1; cell-free assay; 10 µM).
The inhibition of CC(C)C1CC(=O)c2cc(Cl)cc(Br)c2O1 (stereo not drawn) is reported as 4.4% (SIRT3; enzyme activity, inhibitor, fluorescence; 200 µM).
CC(=S)NCCCC[C@H](NC(=O)OCc1ccccc1)C(=O)N[C@@H](Cc1c[nH]c2ccccc12)C(=O)N[C@@H](CCCNC(=N)N)C(N)=O gave an inhibition of 43% (SIRT3; enzyme activity, inhibitor; 10 µM).
